Source: article PMC4651821 (Clinical & experimental metastasis, 2015)
Read-outs that look alike come from different tables or passages of the source.

Columns and labels:
[1] = target: T1, FAK (Homo sapiens, UniProt Q05397); test: Cell-based kinase assay in cell lysates
[2] = target: T2, pFAK [Y397] (Homo sapiens, UniProt Q05397); test: PK/PD of pFAK [Y397] inhibition in xenograft tumors; type: in vivo, mouse
Summary of the method: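 TOV21G cells were implanted subcutaneously in athymic nude mice and grown to a standardized size. Mice got a single gavage dose of test compound (40–120 mg/kg in 20 % Trappsol) or vehicle. From 2 to 24 h later, tumor pFAK [Y397] was measured by ELISA alongside plasma drug levels. Time points were 4, 8 and 24 h after 80 or 120 mg/kg.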

[3] = tested on: IGROV1 cells; details: read-out: EC50 inhibition of proliferation, 3-D culture, 7 days
[4] = target: T2, pFAK [Y397]; test: pFAK [Y397] sandwich ELISA in IGROV1 cells; type: cell-based; details: read-out: IC50 of pFAK [Y397] inhibition; IGROV1 ovarian cancer cells in vitro
[5] = tested on: TOV21G cells; test: Apoptosis, caspase 3/7 activity; type: cell-based, human; details: read-out: EC50 promotion of apoptosis, 3-D culture
[6] = target: Aurora kinase A (Homo sapiens, UniProt O14965)
Chain of Aurora kinase A (O14965 whole entry): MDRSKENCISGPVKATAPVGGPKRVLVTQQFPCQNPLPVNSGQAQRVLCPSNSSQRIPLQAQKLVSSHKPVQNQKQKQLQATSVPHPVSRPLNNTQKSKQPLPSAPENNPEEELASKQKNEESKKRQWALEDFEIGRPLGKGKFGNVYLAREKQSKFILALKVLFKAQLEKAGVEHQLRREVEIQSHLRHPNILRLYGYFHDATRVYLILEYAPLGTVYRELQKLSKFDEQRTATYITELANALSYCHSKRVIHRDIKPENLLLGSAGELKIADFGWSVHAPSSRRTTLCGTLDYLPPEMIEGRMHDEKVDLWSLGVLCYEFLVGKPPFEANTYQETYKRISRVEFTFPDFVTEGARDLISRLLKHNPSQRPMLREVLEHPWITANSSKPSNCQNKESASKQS

[7] = target: T3, pFAK [Y397] (Mus musculus, UniProt P34152); test: pFAK [Y397] immunohistochemistry in RIP-Tag2 liver and tumors; type: in vivo; details: 2 h after one 20-mg/kg dose
T3 sequence (P34152 whole entry): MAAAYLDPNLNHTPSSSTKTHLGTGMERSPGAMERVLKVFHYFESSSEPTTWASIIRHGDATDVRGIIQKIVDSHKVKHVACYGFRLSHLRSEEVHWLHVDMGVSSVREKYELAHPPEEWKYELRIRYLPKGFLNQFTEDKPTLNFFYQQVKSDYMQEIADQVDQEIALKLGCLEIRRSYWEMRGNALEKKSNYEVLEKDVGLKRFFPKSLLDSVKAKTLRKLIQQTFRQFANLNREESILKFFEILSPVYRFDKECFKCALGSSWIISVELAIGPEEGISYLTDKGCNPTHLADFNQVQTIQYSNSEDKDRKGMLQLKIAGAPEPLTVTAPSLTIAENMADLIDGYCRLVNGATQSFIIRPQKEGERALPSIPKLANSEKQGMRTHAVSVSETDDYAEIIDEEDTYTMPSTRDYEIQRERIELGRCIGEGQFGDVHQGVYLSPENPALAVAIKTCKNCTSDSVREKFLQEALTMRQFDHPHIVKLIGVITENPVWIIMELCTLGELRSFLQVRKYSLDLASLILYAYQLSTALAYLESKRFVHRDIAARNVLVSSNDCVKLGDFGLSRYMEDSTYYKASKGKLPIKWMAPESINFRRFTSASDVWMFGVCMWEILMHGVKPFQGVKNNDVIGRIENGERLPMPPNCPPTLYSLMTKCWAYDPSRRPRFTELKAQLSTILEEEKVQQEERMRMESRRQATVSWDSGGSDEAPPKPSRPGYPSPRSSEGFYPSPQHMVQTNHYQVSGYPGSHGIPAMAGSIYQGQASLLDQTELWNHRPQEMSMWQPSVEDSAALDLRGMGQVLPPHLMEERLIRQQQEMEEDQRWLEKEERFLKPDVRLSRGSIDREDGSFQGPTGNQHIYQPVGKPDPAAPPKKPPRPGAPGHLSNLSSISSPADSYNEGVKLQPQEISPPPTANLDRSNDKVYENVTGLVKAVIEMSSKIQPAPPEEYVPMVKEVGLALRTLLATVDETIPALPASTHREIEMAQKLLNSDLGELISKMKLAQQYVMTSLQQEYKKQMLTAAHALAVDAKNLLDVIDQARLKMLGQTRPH

[8] = Tolerability / maximum tolerated dose in RIP-Tag2 mice; type: in vivo
[9] = tested on: liver metastases of pancreatic neuroendocrine tumors; test: Liver metastasis in RIP-Tag2 mice; type: in vivo, mouse
Summary of the method: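 RIP-Tag2 transgenic mice (C57BL/6 background) were treated for 3 weeks from age 14 weeks with vehicle (20 % Trappsol daily), test compound 20 mg/kg daily, anti-VEGFR-2 antibody DC101 1 mg ip twice weekly, or both. At 17 weeks, visible liver metastases were scored at autopsy. Micrometastases (≥2 adjacent SV40 T-antigen-positive cells) were counted and sized in two 80-μm liver sections per mouse; n = 19–24 per group.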

[10] = target: T1, FAK; test: FAK Omnia Kinase Assay; details: read-out: biochemical IC50 for FAK inhibition
Summary of the method: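 GST-tagged full-length FAK phosphorylated a sulfonamido-oxine (SOX)-containing peptide substrate, read by chelation-enhanced fluorescence (Omnia). Test compound was run as an 11-point threefold serial dilution at final 0.17–10,000 nM or 0.12–7250 nM, in triplicate. IC50 was derived from the curves.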

[11] = tested on: TOV21G cells; details: read-out: EC50 inhibition of proliferation, 3-D culture, 7 days
[12] = target: T1, FAK; test: Cellular mechanistic FAK inhibition, MDA-MB-361 cell lysates; type: cell-based; details: read-out: OXA-11 IC50 (nM) for FAK, MDA-MB-361 breast adenocarcinoma metastasis cells
[13] = target: SRC (Homo sapiens, UniProt P12931); test: Cell-based kinase assay in cell lysates
[14] = target: T3, pFAK [Y397]; test: pFAK [Y397] ELISA in RIP-Tag2 tumors; type: in vivo; details: 4 h after a single 40-mg/kg dose
Summary of the method: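 14-week-old RIP-Tag2 mice received no treatment, one 40 mg/kg dose of test compound, or 20 % Trappsol, 4 or 8 h before sampling. Mice were perfused with PBS, and tumors were removed and frozen. Total FAK and pFAK [Y397] were measured by ELISA, with pancreas of RIP-Tag2-negative littermates as control; n = 4–12 per group.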

[15] = target: Aurora kinase B (Homo sapiens, UniProt Q96GD4)
[16] = tested on: IGROV1 cells; test: Apoptosis, caspase 3/7 activity; type: cell-based, human; details: read-out: EC50 promotion of apoptosis, 3-D culture
[17] = tested on: FAK; test: Cellular mechanistic FAK inhibition, CMMT cell lysates; type: cell-based; details: read-out: OXA-11 IC50 (nM) for FAK, Monkey, CMMT mammary gland epithelial cells
[18] = target: PYK2 (Homo sapiens, UniProt Q14289); test: Cell-based kinase assay in cell lysates
Chain of PYK2 (Q14289 whole entry): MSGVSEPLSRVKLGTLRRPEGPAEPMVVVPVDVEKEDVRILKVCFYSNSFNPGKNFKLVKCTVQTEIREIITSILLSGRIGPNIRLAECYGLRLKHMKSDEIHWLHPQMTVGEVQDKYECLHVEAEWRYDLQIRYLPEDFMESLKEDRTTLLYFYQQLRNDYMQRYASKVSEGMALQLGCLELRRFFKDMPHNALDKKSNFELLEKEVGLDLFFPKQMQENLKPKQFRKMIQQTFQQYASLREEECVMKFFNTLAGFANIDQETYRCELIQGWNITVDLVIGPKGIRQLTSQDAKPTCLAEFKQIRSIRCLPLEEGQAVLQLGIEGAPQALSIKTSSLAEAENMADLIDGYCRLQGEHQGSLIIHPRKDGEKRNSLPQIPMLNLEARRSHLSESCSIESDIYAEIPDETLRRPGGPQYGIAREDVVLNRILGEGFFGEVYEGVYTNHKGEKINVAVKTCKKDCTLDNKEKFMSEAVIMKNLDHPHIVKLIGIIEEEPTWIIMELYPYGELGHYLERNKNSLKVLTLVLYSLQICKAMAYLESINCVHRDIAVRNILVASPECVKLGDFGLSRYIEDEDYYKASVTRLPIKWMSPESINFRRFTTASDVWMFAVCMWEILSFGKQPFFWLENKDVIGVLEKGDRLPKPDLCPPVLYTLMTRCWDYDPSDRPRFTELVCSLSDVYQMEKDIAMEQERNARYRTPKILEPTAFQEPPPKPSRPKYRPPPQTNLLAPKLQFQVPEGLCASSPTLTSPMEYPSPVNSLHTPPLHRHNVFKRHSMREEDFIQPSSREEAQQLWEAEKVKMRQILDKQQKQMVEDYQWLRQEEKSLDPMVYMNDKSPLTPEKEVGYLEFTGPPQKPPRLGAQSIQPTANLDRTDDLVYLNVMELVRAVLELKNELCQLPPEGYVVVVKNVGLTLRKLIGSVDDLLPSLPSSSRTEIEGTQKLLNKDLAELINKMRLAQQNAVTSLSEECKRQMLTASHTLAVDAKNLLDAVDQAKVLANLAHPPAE

[19] = tested on: RSK1/2
[20] = tested on: MDA-MB-361 breast tumors; test: Tumor growth inhibition, MDA-MB-361 xenografts in mice; type: in vivo, mouse
Summary of the method: (§1)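 TOV21G or MDA-MB-361 cells were implanted subcutaneously in athymic nude mice and grown to a standardized size (n = 8 per group). Test compound was given daily by gavage at 20–120 mg/kg for 3 weeks. Tumor size was measured and body weight recorded during treatment.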

[21] = Tolerability in xenograft-bearing athymic nude mice; type: in vivo, mouse; details: 20–120 mg/kg daily for 3 weeks
Summary of the method: as §1

[22] = target: KDR (Homo sapiens, UniProt P35968)
[23] = target: pFAK [Y861] (Mus musculus, UniProt P34152); test: pFAK [Y861] immunohistochemistry in RIP-Tag2 liver and tumors; type: in vivo; details: for reduction of pFAK [Y861] staining in liver sinusoids: RIP-Tag2 mice
Chain of pFAK [Y861] (P34152 whole entry, the tested form may be a part): as the sequence (P34152 whole entry) above
Summary of the method: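 RIP-Tag2 mice got one 20 mg/kg dose of test compound or 20 % Trappsol. pFAK [Y861] immunofluorescence was examined in liver sinusoids and tumors at 6 time points from 1 to 24 h (n = 4 mice per time point). Tissues were perfusion-fixed with 1 % PFA and frozen sections were stained; the time course gave a tissue half-life of inhibition.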

[24] = tested on: eight human tumor cell lines; details: read-out: EC50 inhibition of proliferation in 3-D culture
[25] = tested on: FAK; test: Cellular mechanistic FAK inhibition, MDCK cell lysates; type: cell-based; details: read-out: OXA-11 IC50 (nM) for FAK, Dog, MDCK kidney epithelial cells
[26] = target: T1, FAK; test: Kinase Profiling System with ADP-Glo Kinase Assay, 192 kinases; type: biochemical; details: OXA-11 concentration of 100 nM
[27] = tested on: TOV21G tumors; test: Tumor growth inhibition, TOV21G xenografts in nude mice; type: in vivo, mouse
Summary of the method: as §1

[28] = target: FAK (Mus musculus, UniProt P34152); test: Cellular mechanistic FAK inhibition, 4T1 cell lysates; type: cell-based; details: read-out: OXA-11 IC50 (nM) for FAK, 4T1 mammary carcinoma cells
Chain of FAK (Mus musculus, UniProt P34152) (P34152 whole entry): as above

[29] = target: FAK (Rattus norvegicus, UniProt O35346); test: Cellular mechanistic FAK inhibition, RMC cell lysates; type: cell-based; details: read-out: OXA-11 IC50 (nM) for FAK, RMC kidney mesangial cells
[30] = target: Insulin receptor (Homo sapiens, UniProt P06213); test: Cell-based kinase assay in cell lysates
Chain of Insulin receptor (P06213 763-1382 limits assumed): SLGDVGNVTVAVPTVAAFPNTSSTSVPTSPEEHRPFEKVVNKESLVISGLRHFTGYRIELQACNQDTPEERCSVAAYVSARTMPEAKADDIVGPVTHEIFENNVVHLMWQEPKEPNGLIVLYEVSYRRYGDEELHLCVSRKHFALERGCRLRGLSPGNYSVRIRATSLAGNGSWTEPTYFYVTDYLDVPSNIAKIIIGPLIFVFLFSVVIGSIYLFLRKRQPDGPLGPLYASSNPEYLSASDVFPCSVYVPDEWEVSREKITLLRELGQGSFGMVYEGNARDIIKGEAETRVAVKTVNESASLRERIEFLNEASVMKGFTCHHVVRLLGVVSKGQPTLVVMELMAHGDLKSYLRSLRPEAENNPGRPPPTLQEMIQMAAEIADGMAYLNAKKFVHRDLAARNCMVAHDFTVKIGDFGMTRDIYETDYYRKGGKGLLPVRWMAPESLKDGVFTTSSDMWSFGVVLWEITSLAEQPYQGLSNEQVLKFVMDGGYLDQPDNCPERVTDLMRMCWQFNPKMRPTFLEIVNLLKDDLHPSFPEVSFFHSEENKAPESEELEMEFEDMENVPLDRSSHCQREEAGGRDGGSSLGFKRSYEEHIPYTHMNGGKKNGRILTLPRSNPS
Chain of Insulin receptor (P06213 28-758 partner limits assumed): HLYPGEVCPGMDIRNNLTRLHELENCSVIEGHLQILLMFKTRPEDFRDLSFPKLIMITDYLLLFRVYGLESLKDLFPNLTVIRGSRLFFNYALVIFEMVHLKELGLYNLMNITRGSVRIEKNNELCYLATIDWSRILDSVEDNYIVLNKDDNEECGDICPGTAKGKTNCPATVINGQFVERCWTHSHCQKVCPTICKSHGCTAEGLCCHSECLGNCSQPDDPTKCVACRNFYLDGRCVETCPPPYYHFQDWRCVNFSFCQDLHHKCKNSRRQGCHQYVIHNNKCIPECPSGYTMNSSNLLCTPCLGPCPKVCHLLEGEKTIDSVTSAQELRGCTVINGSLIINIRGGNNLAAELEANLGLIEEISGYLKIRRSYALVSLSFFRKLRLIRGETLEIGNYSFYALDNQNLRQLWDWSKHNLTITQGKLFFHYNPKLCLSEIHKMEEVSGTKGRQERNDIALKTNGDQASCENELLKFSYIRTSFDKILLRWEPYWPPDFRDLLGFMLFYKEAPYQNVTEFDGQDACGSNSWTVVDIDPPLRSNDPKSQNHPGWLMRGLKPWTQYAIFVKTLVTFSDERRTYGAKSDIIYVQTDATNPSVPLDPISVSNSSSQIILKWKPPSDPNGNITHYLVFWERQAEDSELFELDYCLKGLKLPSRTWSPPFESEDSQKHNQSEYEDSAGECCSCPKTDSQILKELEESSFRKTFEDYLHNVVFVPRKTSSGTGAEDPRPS

[31] = tested on: TOV21G tumors; test: OXA-11 with cisplatin in TOV21G tumors in nude mice; type: in vivo; details: cisplatin given alone, 5 mg/kg
[32] = TOV21G xenografts, 120 mg/kg daily
[33] = cellular mechanistic IC50, TOV21G cells

T2 sequence (Q05397 whole entry): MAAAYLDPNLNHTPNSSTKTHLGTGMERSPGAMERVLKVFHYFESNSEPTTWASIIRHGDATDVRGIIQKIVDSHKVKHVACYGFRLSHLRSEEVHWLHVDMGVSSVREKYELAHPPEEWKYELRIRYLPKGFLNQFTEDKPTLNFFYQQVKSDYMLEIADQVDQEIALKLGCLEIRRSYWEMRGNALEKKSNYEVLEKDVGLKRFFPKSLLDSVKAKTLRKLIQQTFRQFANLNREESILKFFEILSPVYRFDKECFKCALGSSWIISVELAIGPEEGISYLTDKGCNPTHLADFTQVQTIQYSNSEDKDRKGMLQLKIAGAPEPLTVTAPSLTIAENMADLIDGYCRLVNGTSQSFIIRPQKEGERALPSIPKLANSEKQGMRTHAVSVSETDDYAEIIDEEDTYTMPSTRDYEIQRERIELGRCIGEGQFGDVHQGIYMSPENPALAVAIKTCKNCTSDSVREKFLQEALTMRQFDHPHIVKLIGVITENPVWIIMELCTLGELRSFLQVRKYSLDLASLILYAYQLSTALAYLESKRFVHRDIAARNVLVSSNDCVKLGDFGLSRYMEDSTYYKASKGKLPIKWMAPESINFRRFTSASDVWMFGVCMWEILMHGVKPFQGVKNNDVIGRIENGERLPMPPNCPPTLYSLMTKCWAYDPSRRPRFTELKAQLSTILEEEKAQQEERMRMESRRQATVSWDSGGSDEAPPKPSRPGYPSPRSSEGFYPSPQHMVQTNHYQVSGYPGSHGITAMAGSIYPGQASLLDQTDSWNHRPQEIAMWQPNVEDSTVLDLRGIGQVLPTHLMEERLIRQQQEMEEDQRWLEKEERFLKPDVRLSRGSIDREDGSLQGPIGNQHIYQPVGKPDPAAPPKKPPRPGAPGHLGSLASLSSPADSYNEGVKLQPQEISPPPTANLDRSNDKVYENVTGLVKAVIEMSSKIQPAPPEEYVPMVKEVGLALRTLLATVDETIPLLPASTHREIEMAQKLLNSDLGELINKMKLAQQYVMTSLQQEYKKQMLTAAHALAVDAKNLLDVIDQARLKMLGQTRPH
T1 sequence (Q05397 whole entry): as above

Structure (SMILES): CCOP(=O)(Cc1ccc(Nc2ncc(C(F)(F)F)c(Nc3ccc([C@H]4CC[C@H](N5CCN(C)CC5)CC4)c4c3C(=O)N(C)C4)n2)c(OC)c1)OCC [OXA-11, diethyl (3-methoxy-4-{ [4-({2-methyl-7-[trans-4-(4-methylpiperazin-1-yl)cyclo-hexyl]-3-oxo-2,3-dihydro-1H-isoindol-4-yl}amino)-5-(tri-fluoromethyl)pyrimidin-2-yl]amino}benzyl) phosphonate]
- Fold selectivity for FAK (FAK) [1]: 1×
- reduction of pFAK [Y397] at 24 h ([2]; TOV21G tumors, single dose 80 or 120 mg/kg, plasma levels back to baseline): approximately 25%
- suppression of pFAK [Y397] [2, 32]: 61%
- EC50 ([2]; read-out: pharmacodynamic EC50 of pFAK [Y397] inhibition, total OXA-11, TOV21G tumors in mice, 4, 8 and 24 h): 102 nM
- EC50 [3]: 0.3 nM
- IC50 [4]: 0.8 nM
- EC50 [5]: 31 nM
- Fold selectivity for FAK over Aurora kinase A ([6]; cell lysates): >1000×
- selectivity for FAK over aurora kinase A (AURKA) [6, 33]: > 1000 fold
- IC50 ([6]; read-out: OXA-11 IC50 (nM), Aurora kinase A, cellular mechanistic, cell lysates): > 10000 nM
- staining for pFAK [Y397] in RIP-Tag2 tumors [7]: reduced to nearly undetectable levels
- pFAK [Y397] immunofluorescence in liver sinusoids, less than baseline ([7]; RIP-Tag2 mice): 86%
- tolerability ([8]; 40 or 60 mg/kg daily for at least 3 weeks): well tolerated
- maximum tolerated dose ([8]; OXA-11 given with DC101): 20 mg/kg
- tolerable dosing ([8]; daily): 20 to 60 mg/kg
- mice with liver metastases visible at autopsy ([9]; 17-week old RIP-Tag2 mice after treatment for 3 weeks): 10%
- size of liver micrometastases ([9]; RIP-Tag2 mice, 3 weeks treatment): about the same as in the vehicle group
- IC50 [10]: 0.0012 nM
- EC50 [11]: 9 nM
- IC50 [12]: 20 nM
- Fold selectivity for FAK over SRC ([13]; cell lysates): >1000×
- selectivity for FAK over SRC [13, 33]: > 1000 fold
- IC50 ([13]; read-out: OXA-11 IC50 (nM), SRC, cellular mechanistic, cell lysates): > 10000 nM
- pFAK [Y397] activity in RIP-Tag2 tumors [14]: significantly reduced
- Fold selectivity for FAK over Aurora kinase B ([15]; cell lysates): >1000×
- selectivity for FAK over aurora kinase B (AURKB) [15, 33]: > 1000 fold
- IC50 ([15]; read-out: OXA-11 IC50 (nM), Aurora kinase B, cellular mechanistic, cell lysates): > 10000 nM
- EC50 [16]: 0.5 nM
- IC50 [17]: 84 nM
- Fold selectivity for FAK over PYK2 ([18]; cell lysates): 8×
- selectivity for FAK over PYK2 [18, 33]: eightfold
- IC50 ([18]; read-out: OXA-11 IC50 (nM), PYK2, cellular mechanistic, cell lysates): 80 nM
- Fold selectivity for FAK over RSK1/2 ([19]; cell lysates): 26×
- selectivity for FAK over RSK1/2 [19, 33]: 26 fold
- IC50 ([19]; read-out: OXA-11 IC50 (nM), RSK1/2, cellular mechanistic, cell lysates): 260 nM
- inhibition of MDA-MB-361 tumor growth over 3 weeks ([20]; higher daily dose (120 mg/kg)): 95%
- inhibition of MDA-MB-361 tumor growth over 3 weeks ([20]; lower daily dose (40 mg/kg)): 60%
- dose-limiting toxicity [21]: No dose-limiting toxicity
- Fold selectivity for FAK over KDR ([22]; cell lysates): >1000×
- selectivity for FAK over KDR (VEGFR-2, FLK1) [22, 33]: > 1000 fold
- IC50 ([22]; read-out: OXA-11 IC50 (nM), KDR, cellular mechanistic, cell lysates): > 10000 nM
- staining for pFAK [Y861] in RIP-Tag2 tumors ([23]; 2 h after one 20-mg/kg dose): reduced to nearly undetectable levels
- tissue half-life of OXA-11 inhibition of pFAK [Y861] ([23]; RIP-Tag2 liver sinusoids, single dose 20 mg/kg): about 4 h
- reduction of pFAK [Y861] staining in liver sinusoids ([23]; 1 h after single dose 20 mg/kg): 79%
- reduction of pFAK [Y861] staining in liver sinusoids ([23]; 4 h after single dose 20 mg/kg): 57%
- reduction of pFAK [Y861] staining in liver sinusoids ([23]; 6 h after single dose 20 mg/kg): 35%
- EC50 ([24]; TOV21G, OVCAR3, OVCAR5 and IGROV1 cells (high baseline pFAK [Y397])): 0.3 to 14.5 nM
- EC50 ([24]; four other cell lines with lower baseline pFAK [Y397]): > 100 nM
- IC50 [25]: 32 nM
- inhibition of kinase in biochemical specificity screening [26]: more than 50%
- inhibition of tumor growth [27, 32]: 77%
- reduction in size of TOV21G tumors ([27]; nude mice, 20–120 mg/kg daily for 3 weeks): 22–67%
- IC50 [28]: 8 nM
- IC50 [29]: 18 nM
- Fold selectivity for FAK over Insulin receptor ([30]; cell lysates): >1000×
- selectivity for FAK over insulin receptor (IR, INSR) [30, 33]: > 1000 fold
- IC50 ([30]; read-out: OXA-11 IC50 (nM), Insulin receptor, cellular mechanistic, cell lysates): > 10000 nM

Structure (SMILES): N.N.[Cl][Pt][Cl] [cisplatin]
- effect on pFAK [Y397] in TOV21G-cell tumors [31]: increased pFAK [Y397]
